# How the values were obtained:
# [1] = test system: Abutilon theophrasti; assay: Herbicidal activity against Abutilon theophrasti (velvetleaf) at 1000 g/hm2 postemergent application after 2 weeks; assay type: functional
# Procedure, shortened: (§1)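 Seedlings grown 14 days in the greenhouse; plants uniform in size and stage were chosen. Test compound in acetone sprayed post-emergence at a carrier volume equivalent to 187 L/ha. Plants returned to the greenhouse and watered; untreated plants served as control. Each species scored visually two weeks after application on a 0–100 scale (0 no activity, 100 total control).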
# [2] = test system: Digitaria sanguinalis; assay: Herbicidal activity against Digitaria sanguinalis (hairy crabgrass) at 2000 g/hm2 postemergent application after 2 weeks; assay type: functional; procedure, shortened: as §1
# [3] = test system: Digitaria sanguinalis; assay: Herbicidal activity against Digitaria sanguinalis (hairy crabgrass) at 1000 g/hm2 postemergent application after 2 weeks; assay type: functional; procedure, shortened: as §1
# [4] = test system: Echinochloa crus-galli; assay: Herbicidal activity against Echinochloa crus-galli (barnyard grass) at 1000 g/hm2 postemergent application after 2 weeks; assay type: functional; procedure, shortened: as §1
# [5] = test system: Abutilon theophrasti; assay: Herbicidal activity against Abutilon theophrasti (velvetleaf) at 2000 g/hm2 postemergent application after 2 weeks; assay type: functional; procedure, shortened: as §1
# [6] = test system: Echinochloa crus-galli; assay: Herbicidal activity against Echinochloa crus-galli (barnyard grass) at 2000 g/hm2 postemergent application after 2 weeks; assay type: functional; procedure, shortened: as §1
# [7] = test system: Abutilon theophrasti; assay: Herbicidal activity against Abutilon theophrasti (velvetleaf) at 120 g/hm2 postemergent application after 2 weeks; assay type: functional; procedure, shortened: as §1
# [8] = test system: Abutilon theophrasti; assay: Herbicidal activity against Abutilon theophrasti (velvetleaf) at 30 g/hm2 postemergent application after 2 weeks; assay type: functional; procedure, shortened: as §1
# [9] = test system: Xanthium strumarium; assay: Herbicidal activity against Xanthium strumarium (cocklebur) at 100 g/hm2 postemergent application after 2 weeks; assay type: functional; procedure, shortened: as §1
# [10] = Crop selectivity index, ratio of LD10 for soybean to LD90 for velvetleaf
# [11] = test system: Abutilon theophrasti; assay: Herbicidal activity against Abutilon theophrasti (velvetleaf) at 480 g/hm2 postemergent application after 2 weeks; assay type: functional; procedure, shortened: as §1
# [12] = test system: Digitaria sanguinalis; assay: Herbicidal activity against Digitaria sanguinalis (hairy crabgrass) at 480 g/hm2 postemergent application after 2 weeks; assay type: functional; procedure, shortened: as §1
# [13] = test system: Abutilon theophrasti; assay: Herbicidal activity against Abutilon theophrasti (velvetleaf) at 25 g/hm2 postemergent application after 2 weeks; assay type: functional; procedure, shortened: as §1
# [14] = test system: Echinochloa crus-galli; assay: Herbicidal activity against Echinochloa crus-galli (barnyard grass) at 25 g/hm2 postemergent application after 2 weeks; assay type: functional; procedure, shortened: as §1
# [15] = test system: Abutilon theophrasti; assay: Herbicidal activity against Abutilon theophrasti (velvetleaf) at postemergent application after 2 weeks; assay type: functional; procedure, shortened: as §1
# [16] = test system: Xanthium strumarium; assay: Herbicidal activity against Xanthium strumarium (cocklebur) at 25 g/hm2 postemergent application after 2 weeks; assay type: functional; procedure, shortened: as §1
# [17] = test system: Digitaria sanguinalis; assay: Herbicidal activity against Digitaria sanguinalis (hairy crabgrass) at 100 g/hm2 postemergent application after 2 weeks; assay type: functional; procedure, shortened: as §1
# [18] = test system: Triticum aestivum; assay: Toxicity against Triticum aestivum (wheat) at 25 g/hm2 postemergent application after 2 weeks; assay type: organism-based; conditions: in vivo, other, 336 h
# [19] = test system: Digitaria sanguinalis; assay: Herbicidal activity against Digitaria sanguinalis (hairy crabgrass) at 25 g/hm2 postemergent application after 2 weeks; assay type: functional; procedure, shortened: as §1
# [20] = test system: Portulaca oleracea; assay: Herbicidal activity against Portulaca oleracea at 40 g/hm2 postemergent application after 2 weeks; assay type: functional; procedure, shortened: as §1
# [21] = test system: Digitaria sanguinalis; assay: Herbicidal activity against Digitaria sanguinalis (hairy crabgrass) at 40 g/hm2 postemergent application after 2 weeks; assay type: functional; procedure, shortened: as §1
# [22] = test system: Glycine max; assay: Toxicity against Glycine max (soybean) at postemergent application after 2 weeks; assay type: organism-based; conditions: in vivo, other, 336 h; procedure, shortened: as §1
# [23] = test system: Triticum aestivum; assay: Toxicity against Triticum aestivum (wheat) at 100 g/hm2 postemergent application after 2 weeks; assay type: organism-based; conditions: in vivo, other, 336 h; procedure, shortened: as §1
# [24] = test system: Setaria glauca (foxtail); assay: Herbicidal activity against Setaria glauca at 40 g/hm2 postemergent application after 2 weeks
# [25] = test system: Echinochloa crus-galli; assay: Herbicidal activity against Echinochloa crus-galli (barnyard grass) at 30 g/hm2 postemergent application after 2 weeks; assay type: functional; procedure, shortened: as §1
# [26] = test system: Commelina communis; assay: Herbicidal activity against Commelina communis (Asiatic dayflower) at 40 g/hm2 post-emergent application after 2 weeks; assay type: functional; procedure, shortened: as §1
# [27] = test system: Abutilon theophrasti; assay: Herbicidal activity against Abutilon theophrasti (velvetleaf) at 40 g/hm2 postemergent application after 2 weeks; assay type: functional; procedure, shortened: as §1
# [28] = test system: Xanthium strumarium; assay: Herbicidal activity against Xanthium strumarium (cocklebur) at 40 g/hm2 postemergent application after 2 weeks; assay type: functional; procedure, shortened: as §1
# [29] = test system: Echinochloa crus-galli; assay: Herbicidal activity against Echinochloa crus-galli (barnyard grass) at 100 g/hm2 postemergent application after 2 weeks; assay type: functional; procedure, shortened: as §1
# [30] = test system: Glycine max; assay: Toxicity against Glycine max (soybean) at 25 g/hm2 postemergent application after 2 weeks; assay type: organism-based; conditions: in vivo, other, 336 h
# [31] = test system: Digitaria sanguinalis; assay: Herbicidal activity against Digitaria sanguinalis (hairy crabgrass) at 30 g/hm2 postemergent application after 2 weeks; assay type: functional; procedure, shortened: as §1
# [32] = test system: Amaranthus retroflexus; assay: Herbicidal activity against Amaranthus retroflexus at 40 g/hm2 postemergent application after 2 weeks; assay type: functional; procedure, shortened: as §1
# [33] = test system: Digitaria sanguinalis; assay: Herbicidal activity against Digitaria sanguinalis (hairy crabgrass) at 120 g/hm2 postemergent application after 2 weeks; assay type: functional; procedure, shortened: as §1
# [34] = test system: Commelina communis; assay: Herbicidal activity against Commelina communis (Asiatic dayflower) at 100 g/hm2 post-emergent application after 2 weeks; assay type: functional; procedure, shortened: as §1
# [35] = test system: Commelina communis; assay: Herbicidal activity against Commelina communis (Asiatic dayflower) at 25 g/hm2 post-emergent application after 2 weeks; assay type: functional; procedure, shortened: as §1
# [36] = test system: Abutilon theophrasti; assay: Herbicidal activity against Abutilon theophrasti (velvetleaf) at 100 g/hm2 postemergent application after 2 weeks; assay type: functional; procedure, shortened: as §1
# [37] = test system: Echinochloa crus-galli; assay: Herbicidal activity against Echinochloa crus-galli (barnyard grass) at 480 g/hm2 postemergent application after 2 weeks; assay type: functional; procedure, shortened: as §1
# [38] = test system: Glycine max; assay: Toxicity against Glycine max (soybean) at 100 g/hm2 postemergent application after 2 weeks; assay type: organism-based; conditions: in vivo, other, 336 h; procedure, shortened: as §1
# [39] = test system: Echinochloa crus-galli; assay: Herbicidal activity against Echinochloa crus-galli (barnyard grass) at 120 g/hm2 postemergent application after 2 weeks; assay type: functional; procedure, shortened: as §1
# [40] = test system: Echinochloa crus-galli; assay: Herbicidal activity against Echinochloa crus-galli (barnyard grass) at 40 g/hm2 postemergent application after 2 weeks; assay type: functional; procedure, shortened: as §1
# [41] = test system: Abutilon theophrasti; assay: Herbicidal activity against Abutilon theophrasti (velvetleaf) at 400 g/hm2 postemergent application after 2 weeks; assay type: functional; procedure, shortened: as §1
# [42] = test system: Commelina communis; assay: Herbicidal activity against Commelina communis (Asiatic dayflower) at 400 g/hm2 post-emergent application after 2 weeks; assay type: functional; procedure, shortened: as §1
# [43] = test system: Echinochloa crus-galli; assay: Herbicidal activity against Echinochloa crus-galli (barnyard grass) at 400 g/hm2 postemergent application after 2 weeks; assay type: functional; procedure, shortened: as §1
# [44] = test system: Setaria glauca (foxtail); assay: Herbicidal activity against Setaria glauca at 400 g/hm2 postemergent application after 2 weeks
# [45] = test system: Portulaca oleracea; assay: Herbicidal activity against Portulaca oleracea at 400 g/hm2 postemergent application after 2 weeks; assay type: functional; procedure, shortened: as §1
# [46] = test system: Digitaria sanguinalis; assay: Herbicidal activity against Digitaria sanguinalis (hairy crabgrass) at 400 g/hm2 postemergent application after 2 weeks; assay type: functional; procedure, shortened: as §1
# [47] = test system: Glycine max; assay: Toxicity against Glycine max (soybean) at 400 g/hm2 postemergent application after 2 weeks; assay type: organism-based; conditions: in vivo, other, 336 h; procedure, shortened: as §1
# [48] = test system: Triticum aestivum; assay: Toxicity against Triticum aestivum (wheat) at 400 g/hm2 postemergent application after 2 weeks; assay type: organism-based; conditions: in vivo, other, 336 h
# Procedure, shortened: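 Greenhouse post-emergence test: plants grown 14 days, then chosen for uniform size and stage. Compound dissolved in acetone and sprayed at a carrier volume equivalent to 187 L per hectare, over […]. Untreated plants served as control. Plants were rated two weeks after application on a 0–100 scale (0 no activity, 100 total control).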
# [49] = test system: Amaranthus retroflexus; assay: Herbicidal activity against Amaranthus retroflexus at 400 g/hm2 postemergent application after 2 weeks; assay type: functional; procedure, shortened: as §1
# [50] = test system: Abutilon theophrasti; assay: Herbicidal activity against Abutilon theophrasti (velvetleaf) at 200 g/hm2 postemergent application after 2 weeks; assay type: functional; procedure, shortened: as §1
# [51] = test system: Digitaria sanguinalis; assay: Herbicidal activity against Digitaria sanguinalis (hairy crabgrass) at 200 g/hm2 postemergent application after 2 weeks; assay type: functional; procedure, shortened: as §1
# [52] = test system: Echinochloa crus-galli; assay: Herbicidal activity against Echinochloa crus-galli (barnyard grass) at 200 g/hm2 postemergent application after 2 weeks; assay type: functional; procedure, shortened: as §1
# [53] = test system: Xanthium strumarium; assay: Herbicidal activity against Xanthium strumarium (cocklebur) at 400 g/hm2 postemergent application after 2 weeks; assay type: functional; procedure, shortened: as §1
compound,measurement,setting,value
C=CCOC(=O)/C=C/COC(=O)c1cc(Oc2ccc(C(F)(F)F)cc2Cl)ccc1[N+](=O)[O-],Activity,[1],80%
same,Activity,[2],55%
same,Activity,[3],25%
same,Activity,[4],30%
same,Activity,[5],100%
same,Activity,[6],60%
CCOC(=O)/C=C/COC(=O)c1cc(Oc2ccc(C(F)(F)F)cc2Cl)ccc1[N+](=O)[O-],Activity,[7],99%
same,Activity,[8],95%
same,Activity,[9],98%
same,Selectivity Index,[10],3.2
same,Activity,[11],100%
same,Activity,[12],90%
same,Activity,[13],65%
same,Activity,[14],0%
same,LD90,[15],19.4 g/hm2
same,Activity,[16],40%
same,Activity,[17],60%
same,Activity,[18],10%
same,Activity,[19],5%
same,Activity,[20],95%
same,Activity,[21],70%
same,LD10,[22],63 g/hm2
same,Activity,[23],25%
same,Activity,[24],<70%
same,Activity,[25],40%
same,Activity,[26],<70%
same,Activity,[27],95%
same,Activity,[28],70%
same,Activity,[29],55%
same,Activity,[30],5%
same,Activity,[31],60%
same,Activity,[32],95%
same,Activity,[33],80%
same,Activity,[34],95%
same,Activity,[35],35%
same,Activity,[36],100%
same,Activity,[37],70%
same,Activity,[38],10%
same,Activity,[39],50%
same,Activity,[40],<70%
O=C(O)c1cc(Oc2ccc(C(F)(F)F)cc2Cl)ccc1[N+](=O)[O-] [ACIFLUORFEN],Activity,[1],100%
same,Activity,[41],70%
same,Activity,[42],<70%
same,Activity,[43],<70%
same,Activity,[9],80%
same,Selectivity Index,[10],3.4
same,Activity,[44],<70%
same,Activity,[3],10%
same,Activity,[4],90%
same,Activity,[45],95%
same,LD90,[15],137.4 g/hm2
same,Activity,[17],10%
same,Activity,[46],70%
same,Activity,[21],0%
same,LD10,[22],461.8 g/hm2
same,Activity,[23],0%
same,Activity,[47],10%
same,Activity,[48],15%
same,Activity,[49],95%
same,Activity,[27],50%
same,Activity,[29],25%
same,Activity,[50],95%
same,Activity,[51],0%
same,Activity,[34],60%
same,Activity,[36],85%
same,Activity,[52],50%
same,Activity,[53],<70%
same,Activity,[38],5%
same,Activity,[40],20%

# — ChEMBL document CHEMBL3046106, “Synthesis and herbicidal activity of diphenyl ether derivatives containing unsaturated carboxylates” (J Agric Food Chem, 2011)
